The source of these data is article PMC4608253 (Journal of chromatography. B, Analytical technologies in …, 2015).

Where two headings read alike, the source gives them in different places.

For orientation: AUC(0-t) means exposure summed from dosing to a finite time, without extrapolation to infinity. Higher therefore signals high exposure. A word on the Cmax: it is the highest concentration seen after dosing. Broadly, the AUC(0-inf) is total exposure, with the tail of the curve extrapolated. A high value points to more exposure. The term half-life denotes the time needed for the level to fall by half in the phase considered. A lower half-life goes with fast loss.

Series [1] is classed as physicochemical, mice. The note with it: for Accuracy (RE, %) 25°C for 6 h / Accuracy (RE, %) Frozen for 30 days: stability in mice plasma/blood QC sample; for Accuracy (RE, %) Frozen for 30 days: −80°C; for Accuracy (RE, %) 4°C for 24 h: stability, extracted QC sample in auto-sampler. Put shortly:
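Blank mouse blood spiked with analytes and vitamin C, then extracted with methanol containing daidzein internal standard (0.5 μM) by 1 min vortex. Spun at 20,000 × g for 15 min and dried under air. Three replicates per QC level were held unextracted at 25°C for 6 h, at −80°C for 30 days, or extracted in the 4°C autosampler for 24 h. Analysed by UPLC-MS/MS (C18, formic acid/acetonitrile, positive MRM); accuracy as RE.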

A short description of another series: in vivo. The class given is in vivo, A/J mice. The note with it: for concentration in the PK study: oral XCHT 500 mg/kg; for detected in the blood: mice, oral XCHT extract 0.5 g/kg.
[2] abbreviates: male A/J mouse, oral XCHT extract 500 mg/kg, blood, mean±SD, n=6.
Setting [3] is: male A/J mouse, oral XCHT extract 500 mg/kg, blood, median (min~max), n=6.
Where [4] appears, read: male, A/J, mouse, whole blood, po, 500 mg/kg.

Turning to `CC(C)=CCC[C@](C)(O[C@@H]1O[C@H](CO)[C@@H](O)[C@H](O)[C@H]1O)[C@H]1CC[C@]2(C)[C@@H]1[C@H](O)C[C@@H]1[C@@]3(C)CC[C@H](O)C(C)(C)[C@@H]3[C@@H](O[C@@H]3O[C@H](CO)[C@@H](O)[C@H](O)[C@H]3O)C[C@]12C` [Rg1, ginsenoside Rg1], the “Accuracy (RE, %) 25°C for 6 h” value in series [1] (spiked concentration 0.488) amounted to 14.8%; in series [1] (spiked concentration 62.5), 7.4%; in series [1] (spiked concentration 500), 8.5%. Besides, the “Accuracy (RE, %) Frozen for 30 days” value in series [1] (spiked concentration 0.488) was determined as 7.2%; in series [1] (spiked concentration 62.5) it was 9.2%; in series [1] (spiked concentration 500), 12.5%. Moreover, the “Accuracy (RE, %) 4°C for 24 h” value is reported as 4.7% in series [1] (spiked concentration 0.488), 10.1% in series [1] (spiked concentration 62.5) and 12.12% in series [1] (spiked concentration 500). Also, the “concentration in the PK study” value was determined as 0.80±0.50 in the series “in vivo” (A/J mice, blood, time 15 min) and 1.16±0.29 in the series “in vivo” (A/J mice, blood, time 480 min).

`CC(C)=CCC[C@](C)(O)[C@H]1CC[C@]2(C)[C@@H]1[C@H](O)C[C@@H]1[C@@]3(C)CC[C@H](O[C@@H]4O[C@H](CO)[C@@H](O)[C@H](O)[C@H]4O[C@@H]4O[C@H](CO)[C@@H](O)[C@H](O)[C@H]4O)C(C)(C)[C@@H]3CC[C@]12C` [Rg3, ginsenoside Rg3]: the results for the “Accuracy (RE, %) 25°C for 6 h” value in series [1] (spiked concentration 0.488), in series [1] (spiked concentration 6.25) and in series [1] (spiked concentration 500) were 9.2%, 9.2% and −4.3%, respectively. Moreover, the “Accuracy (RE, %) Frozen for 30 days” value in series [1] (spiked concentration 0.488) amounted to 8.0%; in series [1] (spiked concentration 6.25), 8.0%; in series [1] (spiked concentration 500), 0.4%. Moreover, the “Accuracy (RE, %) 4°C for 24 h” value stood at 1.57% in series [1] (spiked concentration 0.488), 8.64% in series [1] (spiked concentration 6.25) and 0.4% in series [1] (spiked concentration 500). The “concentration in the PK study” value was 1.33±0.48 in the series “in vivo” (A/J mice, blood, time 5 min); 3.74±3.73 in “in vivo” (A/J mice, blood, time 30 min); 1.61±0.53 in the series “in vivo” (A/J mice, blood, time 360 min).

Consider `C[C@H]1O[C@@H](O[C@H]2CC[C@@]3(C)[C@@H](CC[C@]4(C)[C@@H]3C=C[C@]35OC[C@@]6(CCC(C)(C)C[C@H]63)[C@@H](O)C[C@]54C)[C@]2(C)CO)[C@H](O)[C@@H](O[C@@H]2O[C@H](CO)[C@@H](O)[C@H](O)[C@H]2O)[C@H]1O` [SSa, saikosaponin a], for which the “Accuracy (RE, %) 25°C for 6 h” value in series [1] (spiked concentration 0.39) is reported as 0.7%; in series [1] (spiked concentration 6.25) it was −1.5%; in series [1] (spiked concentration 50), 7.4%. In addition, the “Accuracy (RE, %) Frozen for 30 days” value is on record as −6.7% in series [1] (spiked concentration 0.39), 10.8% in series [1] (spiked concentration 6.25) and 12.1% in series [1] (spiked concentration 50). Moreover, the results for the “Accuracy (RE, %) 4°C for 24 h” value in series [1] (spiked concentration 0.39), in series [1] (spiked concentration 6.25) and in series [1] (spiked concentration 50) were −7.4%, 12% and 10.6%, respectively. Further, the “concentration in the PK study” value is listed as 0.69±0.26 in the series “in vivo” (A/J mice, blood, time 5 min); 1.17±0.88 in the series “in vivo” (A/J mice, blood, time 15 min); 1.02±0.75 in “in vivo” (A/J mice, blood, time 30 min); 1.15±0.77 in the series “in vivo” (A/J mice, blood, time 60 min); 0.85±0.51 in the series “in vivo” (A/J mice, blood, time 120 min).

On to `C[C@H]1O[C@@H](O[C@H]2CC[C@@]3(C)[C@@H](CC[C@]4(C)[C@@H]3C=C[C@]35OC[C@@]6(CCC(C)(C)C[C@H]63)[C@H](O)C[C@]54C)[C@]2(C)CO)[C@H](O)[C@@H](O[C@@H]2O[C@H](CO)[C@@H](O)[C@H](O)[C@H]2O)[C@H]1O` [SSd, saikosaponin d], for which, in series [1] (spiked concentration 0.049), the “Accuracy (RE, %) 25°C for 6 h” value turned out to be 6.8%; the “Accuracy (RE, %) Frozen for 30 days” value is given as 8.7%; the “Accuracy (RE, %) 4°C for 24 h” value is given as −19%. Moreover, in series [1] (spiked concentration 6.25), the “Accuracy (RE, %) 25°C for 6 h” value is given as −13.0%; the “Accuracy (RE, %) Frozen for 30 days” value turned out to be 12.5%; the “Accuracy (RE, %) 4°C for 24 h” value stood at 13.1%. Besides, in series [1] (spiked concentration 50), the “Accuracy (RE, %) 25°C for 6 h” value is 2.4%; the “Accuracy (RE, %) Frozen for 30 days” value is on record as 15.0%; the “Accuracy (RE, %) 4°C for 24 h” value is on record as 14.5%. In “in vivo” (setting [2]), the “AUC0-∞” value stood at 0.02584 ± 0.0185 µM·h, the AUC(0-t) was 0.02584 ± 0.0185 µM·h, the Cmax worked out at 3.42 ± 0.74 nM and the t1/2 came out at 12.18 ± 5.32 h. In addition, the Tmax in the series “in vivo” (setting [3]) was 0.50 (0.125~0.5) h. The “detected in the blood” value in “in vivo” is given as “detected”.

On to `COc1c(O)cc(O)c2c(=O)cc(-c3ccccc3)oc12` [Wogonin, wogonin], for which, in series [1] (spiked concentration 3.9), the “Accuracy (RE, %) 25°C for 6 h” value was 11.4%; the “Accuracy (RE, %) Frozen for 30 days” value was 8.4%; the “Accuracy (RE, %) 4°C for 24 h” value is 9.2%. For the same compound, in series [1] (spiked concentration 62.5), the “Accuracy (RE, %) 25°C for 6 h” value is recorded as 9.5%; the “Accuracy (RE, %) Frozen for 30 days” value stood at 15%; the “Accuracy (RE, %) 4°C for 24 h” value amounted to 14.8%. Moreover, in series [1] (spiked concentration 500), the “Accuracy (RE, %) 25°C for 6 h” value is given as 3.1%; the “Accuracy (RE, %) Frozen for 30 days” value is recorded as 10.3%; the “Accuracy (RE, %) 4°C for 24 h” value worked out at 13.5%. Also, the Tmax in the series “in vivo” (male, A/J, mouse, whole blood, po, 0.5 g/kg) worked out at 0.17 ± 0.09 h. Moreover, in “in vivo” (setting [4]), the AUC(0-inf) stood at 0.116 ± 0.0822 µM·h, the area under the curve AUC(0-t) was found to be 0.11 ± 0.0878 µM·h, the highest level (Cmax) was 18.8 ± 6.27 nM and the Tmax amounted to 0.167 h. Besides, the half-life in the series “in vivo” (setting [4]) was 6.16 ± 4.85 h.

Take `COc1c(O[C@@H]2O[C@H](C(=O)O)[C@@H](O)[C@H](O)[C@H]2O)cc(O)c2c(=O)cc(-c3ccccc3)oc12` [Wogonoside, wogonoside]: in series [1] (spiked concentration 0.488), the “Accuracy (RE, %) 25°C for 6 h” value came out at 14.1%; the “Accuracy (RE, %) Frozen for 30 days” value is −10.9%; the “Accuracy (RE, %) 4°C for 24 h” value came to 2.3%. Further, in series [1] (spiked concentration 62.5), the “Accuracy (RE, %) 25°C for 6 h” value is reported as 8.5%; the “Accuracy (RE, %) Frozen for 30 days” value is 10.1%; the “Accuracy (RE, %) 4°C for 24 h” value came to 15.1%. Further, in series [1] (spiked concentration 500), the “Accuracy (RE, %) 25°C for 6 h” value came out at 1.4%; the “Accuracy (RE, %) Frozen for 30 days” value is recorded as 11.2%; the “Accuracy (RE, %) 4°C for 24 h” value came to 12.6%. For the same compound, in “in vivo” (setting [2]), the “AUC0-∞” value is 1.55574 ± 0.12091 µM·h, the exposure AUC(0-t) came out at 1.44654 ± 0.33091 µM·h, the Cmax was determined as 174 ± 42.1 nM and the t1/2 is 4.77 ± 1.24 h. Also, in “in vivo” (setting [3]), the Tmax is 1.625 (0.083~3) h. In “in vivo” (mean±SD, A/J mice, oral XCHT 0.5 g/kg), the Tmax came to 1.58 ± 1.63 h. Also, the “detected in the blood” value in “in vivo” is given as “detected”.
